Experimental data published in ChEMBL document CHEMBL1159121, “Synthesis, in vitro structure-activity relationship, and in vivo studies of 2-arylthiazolidine-4-carboxylic acid amides as anticancer agents” (Bioorg Med Chem, 2010).
The source made the active and inactive calls. The calls are words filed in the database; no cut-off is given here.

Experiments:
[1] = biological target: T1, Lysophosphatidic acid receptor 1 (Homo sapiens, UniProt Q92633); test: Agonist activity at LPA1 expressed in human chem1 cells assessed as intracellular calcium mobilization by FLIPR assay; format: functional, cell-based
T1 sequence (Q92633 whole entry): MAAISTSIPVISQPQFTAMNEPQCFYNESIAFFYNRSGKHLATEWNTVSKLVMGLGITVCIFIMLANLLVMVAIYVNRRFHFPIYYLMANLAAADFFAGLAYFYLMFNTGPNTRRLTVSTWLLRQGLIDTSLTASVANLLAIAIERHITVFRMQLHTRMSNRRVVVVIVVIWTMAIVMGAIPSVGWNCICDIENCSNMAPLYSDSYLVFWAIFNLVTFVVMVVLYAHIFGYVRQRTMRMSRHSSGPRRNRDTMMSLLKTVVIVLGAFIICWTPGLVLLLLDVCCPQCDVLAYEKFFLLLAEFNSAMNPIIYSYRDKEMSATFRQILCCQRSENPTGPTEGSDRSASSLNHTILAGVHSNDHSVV
Method in brief: (§1)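 Chem-1 cells stably transfected with LPA1, LPA3 or LPA5, kept in DMEM/10% FBS; Fluo-4 NW loaded. Compound added as an eight-point fourfold serial dilution (top 10 μM), then incubated 10 min at 25 °C. Ca2+ flux read for 180 s on FLIPR, expressed as percentage activation.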

[2] = biological target: T2, Lysophosphatidic acid receptor 3 (Homo sapiens) (UniProt Q9UBY5); test: Agonist activity at LPA3 expressed in human chem1 cells assessed as intracellular calcium mobilization by FLIPR assay; format: functional, cell-based; method in brief: as §1
T2 sequence (whole entry): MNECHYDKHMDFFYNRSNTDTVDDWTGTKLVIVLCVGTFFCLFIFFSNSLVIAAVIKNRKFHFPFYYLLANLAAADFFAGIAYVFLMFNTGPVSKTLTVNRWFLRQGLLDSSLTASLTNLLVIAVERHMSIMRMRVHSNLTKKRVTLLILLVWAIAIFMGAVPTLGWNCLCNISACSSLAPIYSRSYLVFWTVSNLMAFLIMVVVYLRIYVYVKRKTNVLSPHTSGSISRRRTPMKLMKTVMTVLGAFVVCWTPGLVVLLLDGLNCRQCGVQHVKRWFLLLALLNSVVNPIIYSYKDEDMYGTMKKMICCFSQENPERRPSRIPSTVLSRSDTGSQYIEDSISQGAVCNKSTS

[3] = biological target: Lysophosphatidic acid receptor 5 (Homo sapiens) (UniProt Q9H1C0); test: Agonist activity at LPA5 expressed in human chem1 cells assessed as intracellular calcium mobilization by FLIPR assay; format: functional, cell-based; method in brief: as §1
Sequence of Lysophosphatidic acid receptor 5 (Homo sapiens) (Q9H1C0 whole entry): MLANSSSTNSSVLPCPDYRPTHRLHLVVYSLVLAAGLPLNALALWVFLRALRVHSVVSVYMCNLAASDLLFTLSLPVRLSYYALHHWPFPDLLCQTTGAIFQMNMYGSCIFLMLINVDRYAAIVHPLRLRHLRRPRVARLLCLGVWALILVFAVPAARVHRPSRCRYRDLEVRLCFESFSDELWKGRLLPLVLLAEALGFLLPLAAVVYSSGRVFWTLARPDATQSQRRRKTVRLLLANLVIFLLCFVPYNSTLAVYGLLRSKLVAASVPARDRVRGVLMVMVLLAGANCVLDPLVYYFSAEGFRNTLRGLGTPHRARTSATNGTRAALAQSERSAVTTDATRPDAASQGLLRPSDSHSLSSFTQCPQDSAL

[4] = biological target: T1, Lysophosphatidic acid receptor 1; test: Antagonist activity at LPA1 expressed in human chem1 cells assessed as effect on intracellular calcium mobilization by FLIPR assay; format: functional, cell-based
Method in brief: (§2)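 LPA1-, LPA3- or LPA5-transfected Chem-1 cells, Fluo-4 NW loaded, preincubated 10 min at 25 °C with compound. Dilution series was eight-point, fourfold, top final concentration 10 μM. […] FLIPR Ca2+ signal read for 180 s, percentage inhibition calculated; 50% inhibition was taken as antagonism.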

[5] = Antiproliferative activity against mouse B16-F1 cells after 48 hrs by SRB assay; format: functional, cell-based; conditions: B16-F1, 48 h
Method in brief: (§3)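 Melanoma lines and control fibroblasts grown at 37 °C, 5% CO2, then exposed to a wide concentration range for 48 h in round-bottom 96-well plates. Fixed with 10% TCA, stained with SRB, protein read at 560 nm. IC50 (50% growth inhibition versus untreated) obtained by nonlinear regression.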

A-375 [6] = test: Antiproliferative activity against human A375 cells after 48 hrs by SRB assay; format: functional, cell-based; conditions: A-375, 48 h; method in brief: as §3
[7] = Antiproliferative activity against human WM164 cells after 48 hrs by SRB assay; format: functional, cell-based; conditions: WM164, 48 h; method in brief: as §3
[8] = Cytotoxicity against human fibroblasts after 48 hrs by SRB assay; format: cell-based; conditions: Fibroblast; method in brief: as §3
[9] = Selectivity ratio of IC50 for human fibroblasts to IC50 for human melanoma cells; format: ADME; conditions: human fibroblasts and human melanoma cells, read-out: Ratio IC50
DU-145 = test: Antiproliferative activity against human DU145 cells after 96 hrs by SRB assay; format: functional, cell-based; conditions: DU-145, 96 h
Method in brief: (§4)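 Prostate lines in RPMI1640/10% FBS; RH7777 in DMEM/10% FBS. Cells TCA-fixed, stained with 0.4% SRB, absorbance read at 540 nm. IC50 from nonlinear regression of % survival against concentration.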

PC-3 = test: Antiproliferative activity against human PC3 cells after 96 hrs by SRB assay; format: functional, cell-based; conditions: PC-3, 96 h
RH7777 [10] = test: Cytotoxicity against rat RH7777 cells after 96 hrs by SRB assay; format: cell-based; conditions: RH7777, 96 h; method in brief: as §4
RH7777 [11] = test: Selectivity ratio of IC50 for rat RH7777 cells to IC50 for human prostate cancer cells
Method in brief: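 Ratio of RH7777 IC50 to the mean IC50 over four prostate lines (DU 145, PC-3, LNCaP, PPC-1). Prostate lines grown in RPMI1640/10% FBS and RH7777 in DMEM/10% FBS. Read by SRB (0.4%) at 540 nm; IC50 by nonlinear regression.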

LNCaP [12] = test: Antiproliferative activity against human LNCAP cells after 96 hrs by SRB assay; format: functional, cell-based; method in brief: as §4
PPC-1 = test: Antiproliferative activity against human PPC1 cells after 96 hrs by SRB assay; format: functional, cell-based; conditions: PPC-1, 96 h; method in brief: as §4
A-375 [13] = test: Cell cycle arrest in human A375 cells by assessed as increase in accumulation at subG1 phase […] by flow cytometry; format: functional, cell-based
LNCaP [14] = test: Cell cycle arrest in human LNCAP cells by assessed as increase in accumulation at subG1 phase […] by flow cytometry; format: functional, cell-based
[15] = biological target: T2, Lysophosphatidic acid receptor 3 (Homo sapiens); test: Antagonist activity at LPA3 expressed in human chem1 cells assessed as effect on intracellular calcium mobilization by FLIPR assay; format: functional, cell-based; method in brief: as §2
[16] = biological target: Lysophosphatidic acid receptor 5 (Homo sapiens) (UniProt Q9H1C0); test: Antagonist activity at LPA5 expressed in human chem1 cells assessed as effect on intracellular calcium mobilization by FLIPR assay; format: functional, cell-based; method in brief: as §2
A-375 [17] = test: Inhibition of human A375 cells colony formation at 2 uM after 7 days by colony-formation assay; format: functional, cell-based
A-375 [18] = test: Inhibition of human A375 cells colony formation at 20 uM after 7 days by colony-formation assay; format: functional
A-375 [19] = test: Inhibition of human A375 cells colony formation at 100 uM after 7 days by colony-formation assay; format: functional, cell-based

| SMILES | IC50 [5] [µM] | IC50 (A-375 [6]) [µM] | IC50 [7] [µM] | IC50 [8] [µM] | selectivity ratio [9] | IC50 (DU-145) [µM] | IC50 (PC-3) [µM] | IC50 (RH7777 [10]) [µM] | Ratio IC50 (RH7777 [11]) | IC50 (LNCaP [12]) [µM] | IC50 (PPC-1) [µM] | further results |
| --- | --- | --- | --- | --- | --- | --- | --- | --- | --- | --- | --- | --- |
| Cc1noc(-c2ccc(CSCCC(=O)O)cc2)c1NC(=O)OC(C)c1ccccc1Cl (centres undefined) | – | – | – | – | – | – | – | – | – | – | – | Activity [1]: inactive; Activity [2]: inactive; Activity [3]: inactive; IC50 [4]: 0.046 µM |
| CCCCCCCCCCCCCCCCCCNC(=O)[C@@H]1CSC(c2cc(OC)c(OC)c(OC)c2)N1 (mixture of isomers) | 5.9 | 4.6 | 3 | 4.7 | 1 | 4.1 | 4.9 | 14 | 4.8 | 1.6 | 1 | – |
| CCCCCCCCCCCCCCCCNC(=O)[C@@H]1CSC(c2cc(OC)c(OC)c(OC)c2)N1 (mixture of isomers) | 1.6 | 1.4 | 0.7 | 2.4 | 2 | – | – | – | – | – | – | Activity (A-375 [13]): Dose-dependent effect; Activity (LNCaP [14]): Dose-dependent effect; Activity [1]: inactive; Activity [2]: inactive; Activity [3]: inactive; Activity [4]: inactive; Activity [15]: inactive; Activity [16]: inactive; Activity (A-375 [17]): Active; Activity (A-375 [18]): Active; Activity (A-375 [19]): Active |
| CC(=O)Nc1ccc(C2N[C@H](C(=O)Nc3ccc(-c4ccccc4)cc3)CS2)cc1 (mixture of isomers) | 5.7 | 6.2 | 4.1 | 33.4 | 6.3 | 5 | 7.6 | 9.5 | 2 | 3.5 | 2.9 | – |
| CCCCCCCCCCCCCCCCNC(=O)[C@@H]1CSC(c2ccc(N(C)C)cc2)N1 (mixture of isomers) | 6.7 | 1.8 | 1.5 | 21 | 6.3 | 3.2 | 6 | 10 | 3.6 | 1.4 | 0.4 | – |
| CCCCCCCCCCCCCCCCCCNC(=O)[C@@H]1CSC(c2ccc(OC)c(OC)c2)N1 (mixture of isomers) | 14.3 | 6.9 | 2.7 | 20.3 | 2.5 | 5.5 | 4.1 | 11.8 | 3.7 | 2.4 | 0.9 | – |
| CCCCCCCCC/C=C/CCCCCCCNC(=O)[C@@H]1CSC(c2ccc(OC)c(OC)c2)N1 (mixture of isomers) | 3.2 | 1.4 | 1.1 | 16.3 | 8.6 | 1.5 | 2 | 9.4 | 8.2 | 0.8 | 0.3 | – |
| CCCCCCCCCCCCCCCCNC(=O)[C@@H]1CSC(c2ccccc2NC(C)=O)N1 (mixture of isomers) | 8 | 9.3 | 3.9 | 27.8 | 3.9 | 4.6 | 2.7 | 13.2 | 4.4 | 3.3 | 1.5 | – |
| CCCCCCCCCCCCCCCCNC(=O)[C@@H]1CSC(c2ccc(NC(=O)CCl)cc2)N1 (mixture of isomers) | 93.3 | 20.4 | 5.7 | 25.4 | 0.6 | 0.7 | 0.9 | 9.4 | 9.4 | 2 | 0.4 | – |
| CCCCCCCCCCCCCCCCNC(=O)[C@@H]1CSC(c2ccccc2OC)N1 (mixture of isomers) | 4.3 | 3 | 2.4 | 7.2 | 2.2 | 6.5 | 7.4 | 17.2 | 3.6 | 3.6 | 1.7 | – |
| CC(=O)Nc1ccc(C2N[C@H](C(=O)Nc3ccc4cc5ccccc5cc4c3)CS2)cc1 (mixture of isomers) | 5.6 | 3.1 | 1.4 | 13.5 | 4 | 0.9 | 0.8 | 2.6 | 2.5 | 1.7 | 0.7 | – |
| CCCCCCCCC/C=C\CCCCCCCNC(=O)[C@@H]1CSC(c2ccccc2)N1 (mixture of isomers) | 6 | 4.9 | 2.4 | 11.6 | 2.6 | 1.8 | 2.4 | 8.3 | 4.9 | 1.6 | 1 | – |
| CCCCCCCCCCCCCCCCNC(=O)[C@@H]1CSC(c2ccc(NC(C)=O)cc2)N1C(C)=O (mixture of isomers) | 15 | 12.6 | 20.4 | 57.7 | 3.6 | 14.9 | 9 | 13 | 1.3 | 10.6 | 6.8 | – |
| CCCCCCCCCCCCCCCCNC[C@@H]1CSC(c2ccccc2)N1 (mixture of isomers) | 4.7 | 13 | 4.9 | 60 | 8 | 3.1 | 3.4 | 6.2 | 1.9 | 3.9 | 2.5 | – |
| CCCCCCCCCCCCCCCCNC[C@@H]1CSC(c2ccc(NC(C)=O)cc2)N1 (mixture of isomers) | 11.9 | 14.4 | 3.2 | 84.5 | 8.6 | 4.7 | 4.5 | 7.9 | 1.9 | 4.7 | 2.4 | – |
| CCCCCCCC/C=C\CCCCCCCC(=O)OC[C@@H](O)COP(=O)(O)O [LYSOPHOSPHATIDIC ACID] | – | – | – | – | – | – | – | – | – | – | – | EC50 [1]: 0.031 µM |
